TPT1 inh = Candida albicans TPT1 enzyme inhibitors, primary screen, biochemical, fluorescence polarization; inhibition, % at 5 µM; recombinant caTPT1, FP RNA substrate dephosphorylation; 0.81% of 300,000 active; tRNA 2'-phosphotransferase TPT1 (Candida albicans SC5314);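 active = inhibition above the mean of all tested compounds plus 3 SD, set per screening campaign, cut at about 24% in these data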;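 note: plate controls were DMSO alone for no effect and ferristatin control at 100 nM for full effect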
Rpn11 block = Rpn11 (PSMD14) deubiquitinase inhibitors, primary screen, biochemical, fluorescence polarization, uHTS; 26S proteasome non-ATPase regulatory subunit 14 (Homo sapiens), O00487; human 26S proteasome, Ub4-pepOG fluorescence polarization; 20S core pre-blocked with epoxomicin; inhibition, % at 20 µM; 0.59% of 360,000 active; AID 588493, 2011;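 active = inhibition at 20 µM, scaled to each plate's controls, above about 33%, limit read from the data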
Myeloid diff 2 = induction of myeloid progenitor differentiation, primary screen, cell-based, flow cytometry, MLPCN library; AID 624256, 2012; ER-HoxA9 myeloid progenitors, lysozyme-GFP differentiation; 1% of 360,000 active; calls only at 10 µM;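 active = normalized GFP-positive differentiation at or above the plate's own cutoff, the solvent-only control mean plus 3 SD; inconclusive = no clear call, values can overlap the other calls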;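 note: cells exposed to compound for four days before flow analysis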
HNF4A DNA FP = change in binding of human HNF4A to DNA, primary screen, biochemical, fluorescence polarization, FITC-DNA | activity change, % at 10 µM | 1 h | 0.3% of 360,000 active | AID 1224865, 2016 | Hepatocyte nuclear factor 4-alpha (Homo sapiens), P41235; in the data active = activity change above about 30%, passing the limit was not always enough
Target sequence (P41235 whole entry, looked up): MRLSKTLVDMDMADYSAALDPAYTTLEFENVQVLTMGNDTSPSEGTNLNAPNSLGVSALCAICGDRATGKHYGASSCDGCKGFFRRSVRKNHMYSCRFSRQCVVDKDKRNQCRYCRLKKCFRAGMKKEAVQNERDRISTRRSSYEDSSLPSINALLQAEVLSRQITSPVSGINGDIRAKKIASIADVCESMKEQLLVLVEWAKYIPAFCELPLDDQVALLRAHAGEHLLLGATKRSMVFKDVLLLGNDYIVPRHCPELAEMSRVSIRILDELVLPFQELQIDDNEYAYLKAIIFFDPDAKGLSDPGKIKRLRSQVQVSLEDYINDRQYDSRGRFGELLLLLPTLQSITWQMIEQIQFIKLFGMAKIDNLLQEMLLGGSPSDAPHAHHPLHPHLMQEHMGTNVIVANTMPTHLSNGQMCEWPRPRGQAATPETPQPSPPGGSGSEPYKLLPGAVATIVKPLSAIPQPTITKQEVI
CSN inh = inhibitors of CSN-mediated cullin deneddylation, primary screen, biochemical, fluorescence polarization, uHTS; COP9 signalosome complex subunit 5 (Homo sapiens), Q92905; Purified CSN, SCF-Nedd8-OG deneddylation; inhibition, % at 12.5 µM; 0.38% of 360,000 active;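 active = pattern-corrected inhibition above about 35%, with an unprinted fluorescence ratio check between 0.5 and 1.5, limit read from the data, passing the limit was not always enough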;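 note: 0% = enzyme with substrate and 100% = substrate without enzyme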
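Test system: purified human Csn5 enzyme expressed in HEK293T cells. Amount: 0.24 nM enzyme. Reagent: SCFSkp2-Nedd8OG substrate at 10 nM final. Schedule: 90 min incubation of compound, enzyme and substrate at room temperature. Detection: fluorescence polarization. Read-out: % inhibition of substrate cleavage by Csn5.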
TPT1 inh confirm = Candida albicans TPT1 inhibitors, confirmation, biochemical, fluorescence polarization, triplicate | shares compounds with TPT1 inh | recombinant caTPT1, RNase T1 coupled | inhibition, % at 5 µM | 74% of 2,400 active;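 active = inhibition above the primary screen limit, the mean inhibition of all tested compounds plus 3 SD, cut at about 25% in these data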
RNase T1 counter = RNase T1 inhibitors, counter-screen for TPT1 inhibitor project, biochemical, fluorescence polarization | shares compounds with TPT1 inh | RNase T1 cleavage, 1536-well | inhibition, % at 5 µM | 83% of 2,400 active;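 active = inhibition above the solvent-only control well mean plus 3 SD, limit set per screening run, cut at about 23% in these data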;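 note: plate controls were DMSO wells with enzyme for no effect and wells without RNase T1 for full effect; inhibitors block cleavage so intact labeled substrate keeps polarization high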
Target sequence (P00651 whole entry, looked up): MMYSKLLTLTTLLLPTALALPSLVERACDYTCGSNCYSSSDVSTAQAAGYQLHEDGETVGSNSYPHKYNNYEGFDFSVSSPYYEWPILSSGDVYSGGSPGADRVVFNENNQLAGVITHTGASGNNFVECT
Starred values were filed as active, the others as inactive; i = inactive; ? = inconclusive; nt = not tested or not shown; + = active, no number. An excerpt weighted towards active compounds, which were near 2.3% of everything screened.

SMILES	TPT1 inh	Rpn11 block	Myeloid diff 2	HNF4A DNA FP	CSN inh	TPT1 inh confirm	RNase T1 counter
COc1ccc(NC(=O)CN(C)S(=O)(=O)c2ccc3c(c2)c(=O)n(C)c(=O)n3C)cc1	2	6	i	2	1	nt	nt
CCOc1ccc(N2C(=O)CS/C2=C(\C(Cl)=C(Cl)Cl)[N+](=O)[O-])cc1	54*	71*	+	35*	14	58*	70*
COc1ccc(OCC(=O)NC(=S)Nc2ccc3c4c(cccc24)CC3)cc1	2	3	i	0	4	nt	nt
CCOc1cc(/C=N\Nc2ccc([N+](=O)[O-])cc2)ccc1OCC(=O)Nc1ccc(C)c(C)c1	46*	nt	nt	126	5	30*	35*
CCOc1ccc(/C=C/C(=O)c2cc(Br)ccc(=O)c2O)cc1	24*	16	i	-7	18	32*	41*
Cc1ccc(N2CCN(S(=O)(=O)c3ccc(Cl)s3)CC2C)cc1 (stereo unspecified)	0	0	i	4	-1	nt	nt
C=CCc1c(C)nc(-c2ccccc2)nc1N/N=C/c1ccccc1	3	5	i	-2	1	nt	nt
CCOC(=O)c1cc2nc(Nc3ccc(OC)cc3)sc2s1	39*	32	+	18	5	27*	40*
CC1=C/C(=C\C=C(C#N)C#N)N(C)c2ccccc21	34*	nt	+	71*	32	33*	43*
COc1cc(/C=C2\SC(=Nc3ccccc3)NC2=O)cc(Cl)c1O	105*	nt	i	123	150	114*	110*
CCOc1ccc(S(=O)(=O)Nc2nc3ccccc3nc2Nc2ccc(N3CCOCC3)cc2)cc1	28*	-34	i	-17	-16	10	17
COc1cc2nc(/C=C/c3ccc(N(C)C)cc3)sc2cc1SC	155*	nt	+	132	121	153*	138*
Cc1cc([N+](=O)[O-])ccc1-c1ccc(/C=N/NC(=O)Cc2ccccc2)o1	24*	25	i	-25	-10	24*	37*
COCCCNC(=O)N1c2ccccc2Sc2ccccc21	25*	-6	i	-1	1	10	16
C[C@H](CO)N1C[C@H](C)[C@@H](CN(C)C(=O)C2CCOCC2)Oc2ncc(Br)cc2C1=O	nt	-2	i	-1	-4	nt	nt
CN=C1S/C(=C\c2ccc(N3CCCC3)c(F)c2)C(=O)N1C	30*	11	i	13	10	52*	66*
CC(C)(C)S(=O)(=O)N1C[C@H]2C(=CC[C@@H]3C(=O)N(c4ccccc4)C(=O)[C@@H]32)[C@H]1CCO	nt	-3	i	2	-3	nt	nt
CC1=C(C(=O)N2CCCCCC2)CC(CC(=O)NC2CC2)C(=O)N1Cc1ccccc1 (stereo unspecified)	nt	4	i	5	-1	nt	nt
CC(=O)N1c2ccc(S(=O)(=O)N(C)c3cc(C)ccc3C)cc2CC1C (stereo unspecified)	-1	-7	i	-1	5	nt	nt
N#Cc1cc(NC(=O)c2ccc(F)cc2)c(=O)n2c1[nH]c1ccccc12	28*	nt	nt	nt	nt	30*	38*
CN1CCc2c(sc3nc(NN)n(-c4ccc(Cl)cc4)c(=O)c23)C1	38*	46*	i	19	14	18	24*
COC(=O)Cn1c(CN2CCN(c3ccc(F)cc3)CC2)nc2c1c(=O)n(C)c(=O)n2C	90*	0	i	1	-4	1	8
Cc1cc(Br)cn2c(Cc3ccccc3)c(-c3ccccc3)nc12	nt	10	i	-1	0	nt	nt
O=C(N/C=C/c1ccco1)Nc1cccc(Cl)c1	34*	24	i	0	8	5	13
COc1ccccc1-n1c(C)cc(/C=C2\C(=N)N3N=C(CC(=O)N4CCOCC4)SC3=NC2=O)c1C	3	0	i	4	-1	nt	nt
SMILES	TPT1 inh	Rpn11 block	Myeloid diff 2	HNF4A DNA FP	CSN inh	TPT1 inh confirm	RNase T1 counter
CN1CCc2c(sc3c2C(=O)NC(c2cccc(OC(=O)c4cccs4)c2)N3)C1 (stereo unspecified)	99*	nt	i	34*	36*	110*	110*
Cc1ccc(NC(=O)Cn2cc(C=O)c3ccccc32)cc1	-2	-6	i	4	0	nt	nt
N#C/C(=C\c1ccc2c(c1)OCO2)C(N)=S	-1	2	i	-1	2	nt	nt
CCOc1ccc(S(=O)(=O)Nc2cc(NS(=O)(=O)c3ccc(OCC)cc3)cc(C(=O)O)c2)cc1	nt	-8	i	-9	6	nt	nt
CCC(=O)NCc1cc(-c2nn(C)c(=O)c3ccccc23)ccc1C	1	-17	i	1	-3	nt	nt
Cc1cccc(/N=C/c2sc3ccccc3c2O)n1	85*	0	i	2	4	29*	40*
CC(=O)c1nn(-c2cccc(Br)c2)cc1C(=O)c1ccc(C)cc1	-3	-7	i	1	-1	nt	nt
Cc1cccc(C)c1-n1nnnc1C1c2ccccc2C(=O)N1C1CC1 (stereo unspecified)	nt	nt	i	0	-2	nt	nt
Cc1ccc(N/C=C/c2onc(C)c2[N+](=O)[O-])cc1	49*	31	i	12	6	56*	68*
NC(=O)NC1NC(=O)NC1=O (stereo unspecified)	1	-4	i	-1	-2	nt	nt
Cc1ccc(C(=O)NCCCNC(=O)COc2ccc(C)c(C)c2)cn1	0	-7	i	-2	4	nt	nt
CC(C)c1ccc(NC(=O)NC2(C(=O)NCc3cccnc3)CCCCC2)cc1	3	-2	i	-2	0	nt	nt
COCCCn1c(N)c(-c2nc3ccccc3n2C)c2nc3ccccc3nc21	46*	37	?	18	12	46*	59*
COCCCNC(=O)CC1C[C@H](C(=O)N2CCCCC2)[C@@]2(C)c3[nH]c4ccc(OC)cc4c3CCN2C1=O (stereo partly specified)	nt	-1	i	-3	-2	nt	nt
CSC1=NSC2=NC(=O)/C(=C\c3coc4ccccc4c3=O)C(=N)N12	62*	24	i	48	55	61*	65*
CC(C)(C)C(=O)Nc1sc2c(c1C#N)CCCCC2	-2	-5	i	2	-5	nt	nt

Compound activity: PubChem BioAssay, several laboratories
